# Test results as given in ChEMBL document CHEMBL3751813, “Nonpeptidic Amphiphilic Xanthone Derivatives: Structure-Activity Relationship and Membrane-Targeting Properties” (J Med Chem, 2016).
# Test system: Staphylococcus aureus
# Test: Antibacterial activity against clinical isolates of Staphylococcus aureus DM4001R after 24 hrs by […]
# Type: functional
# Conditions: not given
row,Structure (SMILES),MIC [µg/mL]
1,CCN(CCCCOc1cc2oc3cc(OCCCCN(CC)C(C)C)c(OC)c(CC=C(C)C)c3c(=O)c2c(O)c1CC=C(C)C)C(C)C,25
2,COc1c(OCCCCN2CCN(C(=O)OC(C)(C)C)CC2)cc2oc3cc(OCCCCN4CCN(C(=O)OC(C)(C)C)CC4)c(CC=C(C)C)c(O)c3c(=O)c2c1CC=C(C)C,> 50
3,CCCCCCN(C)CCCCOc1cc2oc3cc(OCCCCN(C)CCCCCC)c(OC)c(CC=C(C)C)c3c(=O)c2c(O)c1CC=C(C)C,50
4,COc1c(OCCCCN2CCC(O)CC2)cc2oc3cc(OCCCCN4CCC(O)CC4)c(CC=C(C)C)c(O)c3c(=O)c2c1CC=C(C)C,6.25
5,CCCCCN(C)CCCCOc1cc2oc3cc(OCCCCN(C)CCCCC)c(OC)c(CC=C(C)C)c3c(=O)c2c(O)c1CC=C(C)C,25
6,COc1c(OCCCCN(C)C)cc2oc3cc(OCCCCN(C)C)c(CCC(C)C)c(O)c3c(=O)c2c1CCC(C)C,12.5
7,COc1c(OCCCCN2CCCCC2)cc2oc3cc(OCCCCN4CCCCC4)c(CC=C(C)C)c(O)c3c(=O)c2c1CC=C(C)C,0.78

# Test system: not listed separately
# Test: Selectivity index, ratio of HC50 for hemolytic activity against New Zealand white rabbit RBC to MIC for clinical isolates of Staphylococcus aureus DM4001
# Conditions: not given
row,Structure (SMILES),Selectivity ratio
1,CCN(CCCCOc1cc2oc3cc(OCCCCN(CC)C(C)C)c(OC)c(CC=C(C)C)c3c(=O)c2c(O)c1CC=C(C)C)C(C)C,2.2
2,CCCCCCN(C)CCCCOc1cc2oc3cc(OCCCCN(C)CCCCCC)c(OC)c(CC=C(C)C)c3c(=O)c2c(O)c1CC=C(C)C,> 4
3,COc1c(OCCCCN2CCC(O)CC2)cc2oc3cc(OCCCCN4CCC(O)CC4)c(CC=C(C)C)c(O)c3c(=O)c2c1CC=C(C)C,5.8
4,CCCCCN(C)CCCCOc1cc2oc3cc(OCCCCN(C)CCCCC)c(OC)c(CC=C(C)C)c3c(=O)c2c(O)c1CC=C(C)C,> 8
5,COc1c(OCCCCN(C)C)cc2oc3cc(OCCCCN(C)C)c(CCC(C)C)c(O)c3c(=O)c2c1CCC(C)C,4.9
6,COc1c(OCCCCN2CCCCC2)cc2oc3cc(OCCCCN4CCCCC4)c(CC=C(C)C)c(O)c3c(=O)c2c1CC=C(C)C,24.7

# Test system: Staphylococcus aureus
# Test: Induction of membrane permeabilization in clinical isolates of Staphylococcus aureus DM4001 at MIC by SYTOX green uptake assay
# Type: functional
# Conditions: not given
# Procedure, shortened: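 Exponential-phase cells washed twice in 20 mM PBS pH 7 and adjusted to OD620 0.09. Given 3 µM SYTOX Green and kept in the dark until fluorescence was stable, then compound added. Fluorescence followed in a stirred cuvette at ex 504/em 523 nm. Melittin 10 µg/mL was the positive control. Run at least twice; one run reported.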
row,Structure (SMILES),Activity [cps]
1,CCN(CCCCOc1cc2oc3cc(OCCCCN(CC)C(C)C)c(OC)c(CC=C(C)C)c3c(=O)c2c(O)c1CC=C(C)C)C(C)C,97824
2,CCCCCCN(C)CCCCOc1cc2oc3cc(OCCCCN(C)CCCCCC)c(OC)c(CC=C(C)C)c3c(=O)c2c(O)c1CC=C(C)C,74047
3,COc1c(OCCCCN2CCC(O)CC2)cc2oc3cc(OCCCCN4CCC(O)CC4)c(CC=C(C)C)c(O)c3c(=O)c2c1CC=C(C)C,50250
4,CCCCCN(C)CCCCOc1cc2oc3cc(OCCCCN(C)CCCCC)c(OC)c(CC=C(C)C)c3c(=O)c2c(O)c1CC=C(C)C,47166
5,COc1c(OCCCCN2CCCCC2)cc2oc3cc(OCCCCN4CCCCC4)c(CC=C(C)C)c(O)c3c(=O)c2c1CC=C(C)C,2797

# Test system: Staphylococcus aureus
# Test: Induction of membrane permeabilization in clinical isolates of Staphylococcus aureus DM4001 assessed as ATP leakage at MIC incubated for 10 mins by firefly luciferase based luminometry analysis
# Type: functional
# Conditions: not given
# Procedure, shortened: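 Exponential-phase cells washed twice in 20 mM PBS pH 7 and set to OD620 0.3. Exposed 10 min at 37 °C, then spun at 4000 rpm for 5 min. Supernatant mixed with luciferase reagent (1 mM DTT, 0.5 mM D-luciferin, 1.25 µg/mL firefly luciferase). Luminescence read over 30 cycles.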
row,Structure (SMILES),Activity [µM]
1,CCN(CCCCOc1cc2oc3cc(OCCCCN(CC)C(C)C)c(OC)c(CC=C(C)C)c3c(=O)c2c(O)c1CC=C(C)C)C(C)C,5.407
2,CCCCCCN(C)CCCCOc1cc2oc3cc(OCCCCN(C)CCCCCC)c(OC)c(CC=C(C)C)c3c(=O)c2c(O)c1CC=C(C)C,8.545
3,COc1c(OCCCCN2CCC(O)CC2)cc2oc3cc(OCCCCN4CCC(O)CC4)c(CC=C(C)C)c(O)c3c(=O)c2c1CC=C(C)C,5.938
4,CCCCCN(C)CCCCOc1cc2oc3cc(OCCCCN(C)CCCCC)c(OC)c(CC=C(C)C)c3c(=O)c2c(O)c1CC=C(C)C,8.949
5,COc1c(OCCCCN2CCCCC2)cc2oc3cc(OCCCCN4CCCCC4)c(CC=C(C)C)c(O)c3c(=O)c2c1CC=C(C)C,0.626

# Test system: not listed separately
# Test: Hemolytic activity against New Zealand white rabbit RBC after 1 hr by microplate reader analysis
# Type: ADME, cell-based, Oryctolagus cuniculus, Erythrocyte
# Conditions: rabbit red blood cells
# Procedure, shortened: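 Rabbit RBCs spun from serum at 3,000 rpm for 10 min and washed twice in PBS. Mixed with compound in DMF at 4% v/v RBCs, 1 h at 37 °C. After centrifugation, hemoglobin in the supernatant read at 576 nm. 2% Triton X-100 was the positive control and 1% DMF the negative control.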
row,Structure (SMILES),HC50 at 1 h [µg/mL]
1,CCN(CCCCOc1cc2oc3cc(OCCCCN(CC)C(C)C)c(OC)c(CC=C(C)C)c3c(=O)c2c(O)c1CC=C(C)C)C(C)C,54.6
2,COc1c(OCCCCN2CCN(C(=O)OC(C)(C)C)CC2)cc2oc3cc(OCCCCN4CCN(C(=O)OC(C)(C)C)CC4)c(CC=C(C)C)c(O)c3c(=O)c2c1CC=C(C)C,> 200
3,CCCCCCN(C)CCCCOc1cc2oc3cc(OCCCCN(C)CCCCCC)c(OC)c(CC=C(C)C)c3c(=O)c2c(O)c1CC=C(C)C,> 200
4,COc1c(OCCCCN2CCC(O)CC2)cc2oc3cc(OCCCCN4CCC(O)CC4)c(CC=C(C)C)c(O)c3c(=O)c2c1CC=C(C)C,36
5,CCCCCN(C)CCCCOc1cc2oc3cc(OCCCCN(C)CCCCC)c(OC)c(CC=C(C)C)c3c(=O)c2c(O)c1CC=C(C)C,> 200
6,COc1c(OCCCCN(C)C)cc2oc3cc(OCCCCN(C)C)c(CCC(C)C)c(O)c3c(=O)c2c1CCC(C)C,60.7

# Test system: Staphylococcus aureus
# Test: Antibacterial activity against clinical isolates of methicillin-resistant Staphylococcus aureus DM21455 after 24 hrs by […]
# Type: functional
# Conditions: DM21455, 24 h
row,Structure (SMILES),MIC [µg/mL]
1,CCN(CCCCOc1cc2oc3cc(OCCCCN(CC)C(C)C)c(OC)c(CC=C(C)C)c3c(=O)c2c(O)c1CC=C(C)C)C(C)C,25
2,COc1c(OCCCCN2CCN(C(=O)OC(C)(C)C)CC2)cc2oc3cc(OCCCCN4CCN(C(=O)OC(C)(C)C)CC4)c(CC=C(C)C)c(O)c3c(=O)c2c1CC=C(C)C,> 50
3,CCCCCCN(C)CCCCOc1cc2oc3cc(OCCCCN(C)CCCCCC)c(OC)c(CC=C(C)C)c3c(=O)c2c(O)c1CC=C(C)C,50
4,COc1c(OCCCCN2CCC(O)CC2)cc2oc3cc(OCCCCN4CCC(O)CC4)c(CC=C(C)C)c(O)c3c(=O)c2c1CC=C(C)C,12.5
5,CCCCCN(C)CCCCOc1cc2oc3cc(OCCCCN(C)CCCCC)c(OC)c(CC=C(C)C)c3c(=O)c2c(O)c1CC=C(C)C,25
6,COc1c(OCCCCN(C)C)cc2oc3cc(OCCCCN(C)C)c(CCC(C)C)c(O)c3c(=O)c2c1CCC(C)C,12.5
7,COc1c(OCCCCN2CCCCC2)cc2oc3cc(OCCCCN4CCCCC4)c(CC=C(C)C)c(O)c3c(=O)c2c1CC=C(C)C,1.56

# Test system: Staphylococcus aureus
# Test: Antibacterial activity against clinical isolates of methicillin-resistant Staphylococcus aureus DM9808R after 24 hrs by […]
# Type: functional
# Conditions: not given
row,Structure (SMILES),MIC [µg/mL]
1,CCN(CCCCOc1cc2oc3cc(OCCCCN(CC)C(C)C)c(OC)c(CC=C(C)C)c3c(=O)c2c(O)c1CC=C(C)C)C(C)C,12.5
2,COc1c(OCCCCN2CCN(C(=O)OC(C)(C)C)CC2)cc2oc3cc(OCCCCN4CCN(C(=O)OC(C)(C)C)CC4)c(CC=C(C)C)c(O)c3c(=O)c2c1CC=C(C)C,> 50
3,CCCCCCN(C)CCCCOc1cc2oc3cc(OCCCCN(C)CCCCCC)c(OC)c(CC=C(C)C)c3c(=O)c2c(O)c1CC=C(C)C,50
4,COc1c(OCCCCN2CCC(O)CC2)cc2oc3cc(OCCCCN4CCC(O)CC4)c(CC=C(C)C)c(O)c3c(=O)c2c1CC=C(C)C,3.12
5,CCCCCN(C)CCCCOc1cc2oc3cc(OCCCCN(C)CCCCC)c(OC)c(CC=C(C)C)c3c(=O)c2c(O)c1CC=C(C)C,25
6,COc1c(OCCCCN(C)C)cc2oc3cc(OCCCCN(C)C)c(CCC(C)C)c(O)c3c(=O)c2c1CCC(C)C,25
7,COc1c(OCCCCN2CCCCC2)cc2oc3cc(OCCCCN4CCCCC4)c(CC=C(C)C)c(O)c3c(=O)c2c1CC=C(C)C,1.56

# Test system: Bacillus cereus
# Test: Antibacterial activity against clinical isolates of Bacillus cereus ATCC 11778 after 24 hrs by […]
# Type: functional
# Conditions: ATCC 11778, 24 h
row,Structure (SMILES),MIC [µg/mL]
1,CCN(CCCCOc1cc2oc3cc(OCCCCN(CC)C(C)C)c(OC)c(CC=C(C)C)c3c(=O)c2c(O)c1CC=C(C)C)C(C)C,12.5
2,COc1c(OCCCCN2CCN(C(=O)OC(C)(C)C)CC2)cc2oc3cc(OCCCCN4CCN(C(=O)OC(C)(C)C)CC4)c(CC=C(C)C)c(O)c3c(=O)c2c1CC=C(C)C,> 50
3,CCCCCCN(C)CCCCOc1cc2oc3cc(OCCCCN(C)CCCCCC)c(OC)c(CC=C(C)C)c3c(=O)c2c(O)c1CC=C(C)C,50
4,COc1c(OCCCCN2CCC(O)CC2)cc2oc3cc(OCCCCN4CCC(O)CC4)c(CC=C(C)C)c(O)c3c(=O)c2c1CC=C(C)C,6.25
5,CCCCCN(C)CCCCOc1cc2oc3cc(OCCCCN(C)CCCCC)c(OC)c(CC=C(C)C)c3c(=O)c2c(O)c1CC=C(C)C,12.5
6,COc1c(OCCCCN(C)C)cc2oc3cc(OCCCCN(C)C)c(CCC(C)C)c(O)c3c(=O)c2c1CCC(C)C,12.5
7,COc1c(OCCCCN2CCCCC2)cc2oc3cc(OCCCCN4CCCCC4)c(CC=C(C)C)c(O)c3c(=O)c2c1CC=C(C)C,6.25
